Results of several laboratories.
Compare with care: the assays were run in different laboratories.
Target: Myosin-IIIb (MYO3B, Homo sapiens, UniProt Q8WXR4)
One construct used (Q8WXR4 1-1341): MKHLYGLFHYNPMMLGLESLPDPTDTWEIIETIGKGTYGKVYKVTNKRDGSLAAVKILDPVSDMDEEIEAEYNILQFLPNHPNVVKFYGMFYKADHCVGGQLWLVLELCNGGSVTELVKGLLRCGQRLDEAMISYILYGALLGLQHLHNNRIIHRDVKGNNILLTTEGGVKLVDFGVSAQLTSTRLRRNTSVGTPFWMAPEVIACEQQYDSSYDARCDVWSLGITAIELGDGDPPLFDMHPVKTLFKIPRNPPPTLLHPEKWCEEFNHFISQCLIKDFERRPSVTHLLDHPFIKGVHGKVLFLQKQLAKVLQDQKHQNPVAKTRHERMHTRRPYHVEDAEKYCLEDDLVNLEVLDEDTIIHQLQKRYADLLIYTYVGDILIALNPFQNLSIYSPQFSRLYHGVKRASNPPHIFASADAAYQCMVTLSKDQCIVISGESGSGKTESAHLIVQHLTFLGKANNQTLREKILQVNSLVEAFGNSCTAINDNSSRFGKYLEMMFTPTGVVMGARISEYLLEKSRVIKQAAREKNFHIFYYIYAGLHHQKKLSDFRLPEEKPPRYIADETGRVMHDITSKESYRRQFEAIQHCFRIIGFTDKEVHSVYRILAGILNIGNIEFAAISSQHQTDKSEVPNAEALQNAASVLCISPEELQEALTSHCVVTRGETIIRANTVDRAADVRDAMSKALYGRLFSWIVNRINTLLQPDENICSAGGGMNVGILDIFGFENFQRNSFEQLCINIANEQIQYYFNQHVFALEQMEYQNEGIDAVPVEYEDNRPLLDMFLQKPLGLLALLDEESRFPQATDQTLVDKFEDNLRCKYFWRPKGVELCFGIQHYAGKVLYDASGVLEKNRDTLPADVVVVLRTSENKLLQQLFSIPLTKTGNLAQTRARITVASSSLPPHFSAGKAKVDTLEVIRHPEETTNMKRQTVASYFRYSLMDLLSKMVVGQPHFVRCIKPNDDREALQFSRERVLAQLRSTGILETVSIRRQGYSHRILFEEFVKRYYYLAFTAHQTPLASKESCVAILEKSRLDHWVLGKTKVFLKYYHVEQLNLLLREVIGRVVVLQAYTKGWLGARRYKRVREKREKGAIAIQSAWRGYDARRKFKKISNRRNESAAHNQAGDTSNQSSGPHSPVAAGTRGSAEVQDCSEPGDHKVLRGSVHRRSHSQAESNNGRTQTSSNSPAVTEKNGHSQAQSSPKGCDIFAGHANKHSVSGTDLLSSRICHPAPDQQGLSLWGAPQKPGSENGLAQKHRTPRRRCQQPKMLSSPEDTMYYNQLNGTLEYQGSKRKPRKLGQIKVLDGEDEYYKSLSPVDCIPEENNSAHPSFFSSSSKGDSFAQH

| SMILES | read-out | method | tested at | remaining binding [%] |
| --- | --- | --- | --- | --- |
| Cc1cnn2ncc(-c3ccnc(N(C)C)n3)c2c1 | binding |  | 1 µM | 80 |
| Cc1cnc(Nc2ccc(C(=O)N3CCC(N4CCCC4)CC3)cc2)nc1-c1cc2ccccc2s1 | binding | competition with immobilised ligand | 1 µM | 100 |
| CNC(=O)[C@@H]1CC[C@@H](n2c(-c3ccc4cnccc4c3)nc3ccc(C(=O)NCc4cccc(C(N)=O)c4)cc32)C1 | binding | competition with immobilised ligand | 1 µM | 98 |
| O=C(c1ccc(Nc2ncc(Cl)c(-c3ccc(Cl)s3)n2)cc1)N1CCC(N2CCCC2)CC1 | binding | competition with immobilised ligand | 1 µM | 100 |
| c1cnn2ncc(-c3ccnc(N4CCC45COC5)n3)c2c1 | binding |  | 1 µM | 100 |
| C[C@@H](c1ccc(-n2cnc3c(N)ncnc32)cc1)N1CCc2nn(C)c(Cc3ccccc3)c2C1=O | binding | competition with immobilised ligand | 0.1 µM | 77 |
| C[C@H](c1ccc(F)cc1)N(Cc1cccc(C(=O)O)c1)C(=O)c1cnc2ccccc2c1 | binding | competition with immobilised ligand | 1 µM | 100 |
| C[C@@H]1CCN(c2nccc(-c3cnn4ncccc34)n2)C1 | binding |  | 1 µM | 100 |
| FC(F)(F)c1ccc2c(c1)nc(-c1cccnc1)n2C1CC1 | cell-free assay | competition with immobilised ligand | 1 µM | 67 |
| CN(C)c1nccc(-c2cnc3ncccn23)n1 | binding |  | 1 µM | 79 |
| Nc1ncc2c(n1)-c1c([nH]c3ccc(C#CC4CC4)cc13)CCCC2 | binding | competition with immobilised ligand | 1 µM | 75 |
| Cc1nc(N2CC[C@@H](O)C2)ncc1-c1cc(C(F)(F)F)cc2[nH]ncc12 | binding | competition with immobilised ligand | 1 µM | 93 |
| O=C(c1ccc(Nc2nccc(-c3cc4ccccc4s3)n2)cc1)N1CCC(N2CCCC2)CC1 | binding | competition with immobilised ligand | 1 µM | 100 |
| CCC(=O)N[C@H]1CC[C@@H](C(=O)N(C)c2ccc(-c3nc4ccccc4o3)cc2)C1 | cell-free assay | competition with immobilised ligand | 1 µM | 98 |
| O=C(NCC1CCOCC1)c1n[nH]cc1NC(=O)c1c(F)cccc1F | binding | competition with immobilised ligand | 1 µM | 100 |
| c1cncc(-c2cccc(Nc3nccc(NC4CCCCC4)n3)c2)c1 | binding | competition with immobilised ligand | 10 µM | 100 |
| CN(C)c1nccc(-c2cnn3ncccc23)n1 | binding |  | 1 µM | 100 |
| CC1=C(C#N)C(c2ccc3c(c2)c(NC(=O)c2ccccc2C)nn3C)C(C#N)=C(C)N1 | binding | competition with immobilised ligand | 1 µM | 100 |
| CC1CCCN1c1nccc(-c2cnn3ncccc23)n1 (stereo not drawn) | binding |  | 1 µM | 100 |
| CNCc1ccccc1-c1csc([C@@H](C)Nc2nc(C)nc3cc(OC)c(OC)cc23)c1 | cell-free assay | competition with immobilised ligand | 1 µM | 47 |
| C=CC(=O)N1CCC(C(=O)NCC(=O)N2CCN(c3nc(-c4cnc(N)nc4C(F)F)nc(N4CCOCC4)n3)CC2)CC1 | binding | competition with immobilised ligand | 1 µM | 96 |
